Source: PMC2587418 (Journal of medicinal chemistry, 2008)
Like-named read-outs stand apart in the source and are kept apart here.

Columns and labels:
[1] = monkey; within 10-20 min after injection; cited from earlier work
[2] = type: in vivo, rat; conditions: pretreated with 3 (10 mg/kg i.v.)
How it was run: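 Adult male Sprague-Dawley rats (225–250 g) were pretreated by tail vein with a selective CB1 inverse agonist (10 mg/kg, i.v.) or its vehicle. After 15 min they received the test compound (30 μg/kg, i.v.) and were killed by cervical dislocation at 0.25, 0.5, 1, 2, 4 or 8 h, three rats per time point. Frontal cortex was weighed, homogenised in four volumes MeCN with 0.1% HCO2H, and quantified by LC-MS.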

human CB1 receptors = human CB1 receptors (Homo sapiens, UniProt P21554); experiment: CB1 GTPγ35S potency assay; type: biochemical; conditions: ratio of CB2 Kb to CB1 Kb; fold
Chain of human CB1 receptors (P21554 whole entry): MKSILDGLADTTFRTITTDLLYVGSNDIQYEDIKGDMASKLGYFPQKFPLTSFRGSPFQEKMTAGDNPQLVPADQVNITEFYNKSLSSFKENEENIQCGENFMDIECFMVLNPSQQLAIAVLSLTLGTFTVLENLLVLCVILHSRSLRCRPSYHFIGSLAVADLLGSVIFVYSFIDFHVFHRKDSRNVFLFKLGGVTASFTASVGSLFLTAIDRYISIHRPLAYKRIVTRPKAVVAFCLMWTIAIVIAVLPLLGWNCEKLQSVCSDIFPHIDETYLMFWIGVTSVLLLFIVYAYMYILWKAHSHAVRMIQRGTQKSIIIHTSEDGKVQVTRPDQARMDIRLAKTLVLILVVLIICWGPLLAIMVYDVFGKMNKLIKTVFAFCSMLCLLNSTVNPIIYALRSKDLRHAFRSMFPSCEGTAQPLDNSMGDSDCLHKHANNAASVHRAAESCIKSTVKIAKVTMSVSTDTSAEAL

Ligand quantifiability in frontal cerebral cortex ([2]; at 4 h after injection)	CB1 versus CB2 selectivity (human CB1 receptors)	Ligand quantifiability in frontal cerebral cortex ([2]; at 2 h after injection)	SMILES	Brain standardized uptake value [1]
not quantifiable			COc1cccc([C@H]2C[C@@H](N[C@H](C)c3ccccc3)C(=O)N2c2ccc(C(F)(F)F)cc2)c1 [Ligand 8, (3R,5R)-5-(3-Methoxy-phenyl)-3-((R)-1-phenyl-ethylamino)-1-(4-trifluoromethyl-phenyl)-pyrrolidin-2-one]	
	>19,500	could not be quantified	C[C@@H](N[C@@H]1C[C@H](c2cccc(OCCF)c2)N(c2ccc(C(F)(F)F)cc2)C1=O)c1ccccc1 [Ligand 22, (3R,5R)-5-[3-(2-Fluoro-ethoxy)-phenyl]-3-((R)-1-phenyl-ethylamino)-1-(4-trifluoromethyl-phenyl)-pyrrolidin-2-one]	
	2,160		COc1cccc([C@H]2C[C@@H](N[C@H](C)c3ccc(F)cc3)C(=O)N2c2ccc(C(F)(F)F)cc2)c1 [Ligand 16, (3R,5R)-3-[(R)-1-(4-Fluoro-phenyl)-ethylamino]-5-(3-methoxy-phenyl)-1-(4-trifluoromethyl-phenyl)-pyrrolidin-2-one]	

More lines, now with the values behind:

SMILES	Ligand quantifiability in frontal cerebral cortex ([2]; at 4 h after injection)	CB1 versus CB2 selectivity (human CB1 receptors)	Ligand quantifiability in frontal cerebral cortex ([2]; at 2 h after injection)	Brain standardized uptake value [1]
C[C@@H](N[C@@H]1C[C@H](c2cccc(O[11CH3])c2)N(c2ccc(C(F)(F)F)cc2)C1=O)c1ccccc1 [[^11C]8, [methyl-^11C](3R,5R)-5-(3-methoxy-phenyl)-3-((R)-1-phenyl-ethylamino)-1-(4-trifluoromethyl-phenyl)-pyrrolidin-2-one]				~600 % SUV
C[C@@H](N[C@@H]1C[C@H](c2cccc(OCF)c2)N(c2ccc(C(F)(F)F)cc2)C1=O)c1ccccc1 [Ligand 20, (3R,5R)-5-(3-Fluoromethoxy-phenyl)-3-((R)-1-phenyl-ethylamino)-1-(4-trifluoromethyl-phenyl)-pyrrolidin-2-one]	not quantifiable	3,580		
